# Assays:
# leukotriene B4 ω-oxidase = settings: read-out: IC50 leukotriene B4 ω-oxidase; suicide inhibitor; cited from earlier work
# LdTopIB [1] = biological target: T1, LdTopIB (Leishmania donovani, UniProt A0A3Q8IHS4+Q8WQM6); test: Plasmid DNA relaxation assay, LdTopIB; type: biochemical
# hTopIB [2] = biological target: T2, hTopIB (Homo sapiens, UniProt P11387); test: Plasmid DNA relaxation assay, hTopIB; type: biochemical
# T2 sequence (P11387 1-765): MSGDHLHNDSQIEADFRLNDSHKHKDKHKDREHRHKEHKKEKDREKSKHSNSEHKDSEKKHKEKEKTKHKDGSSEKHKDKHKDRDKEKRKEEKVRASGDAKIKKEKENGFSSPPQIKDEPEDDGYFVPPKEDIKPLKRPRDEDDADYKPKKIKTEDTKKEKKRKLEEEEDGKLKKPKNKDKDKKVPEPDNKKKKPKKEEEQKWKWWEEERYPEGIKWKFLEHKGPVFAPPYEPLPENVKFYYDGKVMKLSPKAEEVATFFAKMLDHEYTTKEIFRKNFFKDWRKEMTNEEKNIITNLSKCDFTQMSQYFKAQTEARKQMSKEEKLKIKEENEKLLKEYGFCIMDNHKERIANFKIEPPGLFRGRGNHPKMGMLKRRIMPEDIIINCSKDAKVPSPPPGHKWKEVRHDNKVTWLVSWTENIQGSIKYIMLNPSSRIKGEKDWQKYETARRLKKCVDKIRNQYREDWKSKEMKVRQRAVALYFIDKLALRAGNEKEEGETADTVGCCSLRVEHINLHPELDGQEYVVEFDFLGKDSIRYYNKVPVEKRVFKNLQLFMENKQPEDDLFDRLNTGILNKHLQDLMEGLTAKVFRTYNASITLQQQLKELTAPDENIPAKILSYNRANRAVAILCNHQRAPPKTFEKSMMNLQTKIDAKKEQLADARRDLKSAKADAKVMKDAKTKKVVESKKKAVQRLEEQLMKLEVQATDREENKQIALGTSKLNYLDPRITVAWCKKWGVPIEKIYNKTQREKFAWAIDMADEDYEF
# [3] = test system: Leishmania donovani, Trypanosoma brucei rhodesiense, Trypanosoma cruzi; test: Antiprotozoal activity against all the studied protozoa; type: cell-based; settings: read-out: IC50 values against all the studied protozoa
# Procedure, shortened: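 In vitro growth-inhibition IC50 against L. donovani, T. cruzi and T. b. rhodesiense. Values are averages of at least two independent assays, each run in duplicate. Reference drugs in the same set are melarsoprol, benznidazole, miltefosine and podophyllotoxin.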
# [4] = test system: Trypanosoma brucei rhodesiense (bloodstream forms); test: Antiprotozoal activity against T. brucei rhodesiense bloodstream forms; type: cell-based; settings: read-out: Trypanosoma brucei rhodesiense IC50
# [5] = test system: L. infantum promastigotes; settings: 400 μM, 24 h
# [6] = test system: fluconazole resistant Candida albicans strains; settings: series of strains; cited from earlier work
# [7] = test system: Leishmania donovani (axenic amastigotes); test: Antiprotozoal activity against L. donovani axenic amastigotes; type: cell-based; settings: read-out: Leishmania donovani IC50
# L6 cell cytotoxicity = type: cell-based; settings: rat, L6 cells (rat skeletal myoblasts)
# [8] = test system: Murine macrophages BALB/c; test: Toxicity against BALB/c murine macrophages; type: cell-based; settings: Mus musculus, Macrophage, read-out: Murine macrophages BALB/c IC50
# [9] = test system: L. infantum promastigotes; test: Activity against L. infantum promastigotes; type: cell-based; settings: Leishmania infantum, read-out: IC50 against L. infantum promastigotes
# LdTopIB [10] = biological target: T1, LdTopIB; test: Supercoiled plasmid DNA TopIB-mediated cleavage assay, LdTopIB; type: biochemical
# hTopIB [11] = biological target: T2, hTopIB; test: Supercoiled plasmid DNA TopIB-mediated cleavage assay, hTopIB; type: biochemical; settings: 100 μM
compound,measurement,setting,value
"C#CCCCCCCCCCCCCCCCC(=O)O [17-ODA, 17-octadecynoic acid]",IC50,leukotriene B4 ω-oxidase,< 5 µM
"CCCCCCCCCCCCCCCC#CC(=O)O [2-ODA, 2-octadecynoic acid]",EC50,LdTopIB [1],5.3 ± 0.7 µM
"CCCCCCCCCCCC#CC(=O)O [2-TDA, 2-tetradecynoic acid]",EC50,LdTopIB [1],67.8 ± 1.1 µM
same,EC50,hTopIB [2],> 100 µM
same,inhibition of hTopIB at 100 μM,hTopIB [2],neither 2-TDA nor 2-HDA was inhibitory
same,IC50,[3],24.7 to 255 µM
"CC[C@@]1(O)C(=O)OCc2c1cc1n(c2=O)Cc2cc3ccccc3nc2-1 [CPT, camptothecin, reference compound]",EC50,LdTopIB [1],0.67 ± 0.08 µM
"Nc1nc(N)nc(Nc2ccc([As]3SCC(CO)S3)cc2)n1 (stereo not shown) [Melarsoprol, reference compound]",IC50,[4],0.0075 µM
OO [hydrogen peroxide],apoptotic cells (Annexin-V-FITC),[5],positive test
"CCCCCCCCCCCC#CCCCCC(=O)O [6-ODA, 6-octadecynoic acid]",IC50 against fluconazole resistant Candida albicans strains,[6],0.45 to 0.65 µg/mL
"CCCCCCCCCCCCCC#CC(=O)O [2-HDA, 2-hexadecynoic acid]",IC50,[4],83.6 µM
same,IC50,[7],17.8 µM
same,IC50,L6 cell cytotoxicity,340 µM
same,EC50,LdTopIB [1],28.7 ± 1.3 µM
same,EC50,hTopIB [2],> 100 µM
same,inhibition of hTopIB at 100 μM,hTopIB [2],neither 2-TDA nor 2-HDA was inhibitory
same,IC50,[8],> 100 µM
same,IC50,[9],14.9 µM
same,inhibition of catalytic activity of LdTopIB,LdTopIB [10]; 100 μM,inhibits the catalytic activity
same,enzymatic activity of LdTopIB after pre-incubation,LdTopIB [10]; pre-incubated 15 min with 100 μM before DNA and CPT,fully inhibited
same,inhibition of hTopIB,hTopIB [11],no inhibition
same,IC50,[3],17.8 to 83.6 µM

# Source: article PMC3483883 (Bioorganic & medicinal chemistry letters, 2012)
